Results published in ChEMBL document CHEMBL5030525, “Design, synthesis and antitumor activity evaluation of trifluoromethyl-substituted pyrimidine derivatives” (Bioorg Med Chem Lett, 2021).

Experiments:
Assay type in all cases: functional, cell-based
MCF7 = assay: Antiproliferative activity against human MCF7 cells assessed as inhibition of cell growth measured after 72 hrs by MTT assay; conditions: MCF7, 72 h
Outline: (§1)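 Cells in log phase were seeded at 3000–5000 per well and cultured 24 h at 37 °C, then exposed to a range of compound concentrations in fresh medium for 72 h. MTT was added and incubated 4 h at 37 °C, formazan was dissolved in DMSO, and absorbance was read at 490 nm. IC50 was taken from survival rate, as mean ± SD of three independent experiments. Stocks were 10 mM in DMSO.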

PC-3 = assay: Antiproliferative activity against human PC-3 cells assessed as inhibition of cell growth measured after 72 hrs by MTT assay; conditions: PC-3, 72 h; outline: as §1
MGC-803 = assay: Antiproliferative activity against human MGC-803 cells assessed as inhibition of cell growth measured after 72 hrs by MTT assay; conditions: MGC-803, 72 h; outline: as §1
NCI-H1975 = assay: Antiproliferative activity against human NCI-H1975 cells assessed as inhibition of cell growth measured after 72 hrs by MTT assay; conditions: NCI-H1975, 72 h; outline: as §1

| Compound | IC50 (MCF7) | IC50 (PC-3) | IC50 (MGC-803) | IC50 (NCI-H1975) |
| --- | --- | --- | --- | --- |
| FC(F)(F)c1ccc(CSc2nc(Nc3ccc(Cl)cc3Cl)cc(C(F)(F)F)n2)cc1 | > 50 µM | 29.6 µM | 35.5 µM | 33.5 µM |
| FC(F)(F)c1ccc(CSc2nc(N3CCSCC3)cc(C(F)(F)F)n2)cc1 | > 50 µM | 46.8 µM | 44 µM | > 50 µM |
| FC(F)(F)c1ccc(CSc2nc(N3CCNCC3)cc(C(F)(F)F)n2)cc1 | 10.7 µM | 15.9 µM | 5.87 µM | 6.21 µM |
| COc1ccc(Nc2cc(C(F)(F)F)nc(SCc3ccc(C(F)(F)F)cc3)n2)cn1 | 36.9 µM | 23.8 µM | 12.2 µM | 6.32 µM |
| C=CC(=O)Nc1cccc(Nc2cc(C(F)(F)F)nc(SCc3cccc(Br)c3)n2)c1 | 14.3 µM | 7.44 µM | 22.8 µM | 7.44 µM |
| C=CC(=O)Nc1cccc(Nc2cc(C(F)(F)F)nc(SCc3ccc(F)cc3)n2)c1 | 14.9 µM | 9.22 µM | 9.25 µM | 10.1 µM |
| C=CC(=O)Nc1cccc(Nc2cc(C(F)(F)F)nc(SCc3ccc(C)cc3)n2)c1 | 25.7 µM | 17.8 µM | 18.5 µM | 15 µM |
| C=CC(=O)Nc1cccc(Nc2cc(C(F)(F)F)nc(SCc3ccccc3)n2)c1 | 19.1 µM | 14.2 µM | 22.3 µM | 21.9 µM |
| C=CC(=O)Nc1cccc(Nc2cc(C(F)(F)F)nc(SCc3ccc(Cl)cc3Cl)n2)c1 | 6.25 µM | 6.66 µM | 18.6 µM | 15.3 µM |
| FC(F)(F)c1ccc(CSc2nc(Sc3nnnn3-c3ccccc3)cc(C(F)(F)F)n2)cc1 | 39.5 µM | 45.3 µM | 12.4 µM | 24.3 µM |
| FC(F)(F)c1ccc(CSc2nc(SC3=NCCS3)cc(C(F)(F)F)n2)cc1 | 44.9 µM | 40.6 µM | 24.5 µM | 24.2 µM |
| FC(F)(F)c1ccc(CSc2nc(Nc3nnn[nH]3)cc(C(F)(F)F)n2)cc1 | > 50 µM | > 50 µM | > 50 µM | > 50 µM |
| CC(C)(C)OC(=O)N1CCN(c2cc(C(F)(F)F)nc(SCc3ccc(C(F)(F)F)cc3)n2)CC1 | > 50 µM | 40.6 µM | 22.2 µM | > 50 µM |
| C=CC(=O)Nc1cccc(Nc2cc(C(F)(F)F)nc(SCc3ccccc3F)n2)c1 | 31.1 µM | 8.67 µM | 13.4 µM | 15.4 µM |
| FC(F)(F)c1ccc(CSc2nc(Sc3ccccn3)cc(C(F)(F)F)n2)cc1 | 43.2 µM | 25.2 µM | > 50 µM | 23.9 µM |
| Fc1ccc(Nc2cc(C(F)(F)F)nc(SCc3ccc(C(F)(F)F)cc3)n2)cc1 | > 50 µM | 14.1 µM | 19.2 µM | 17.4 µM |
| C=CC(=O)Nc1cccc(Nc2cc(C(F)(F)F)nc(SCc3c(Cl)cccc3Cl)n2)c1 | 9.66 µM | 14.6 µM | 34.7 µM | 9.03 µM |
| C=CC(=O)Nc1cccc(Nc2cc(C(F)(F)F)nc(SCC3CCCO3)n2)c1 (configuration not stated) | 18.3 µM | 12.9 µM | 37.2 µM | 17.6 µM |
| CN1CCN(c2cc(C(F)(F)F)nc(SCc3ccc(C(F)(F)F)cc3)n2)CC1 | 30.2 µM | 34.7 µM | 15.8 µM | 23.9 µM |
| C=CC(=O)Nc1cccc(Nc2cc(C(F)(F)F)nc(SCc3ccccc3OC)n2)c1 | 22 µM | 9.96 µM | 32.7 µM | 6.5 µM |
| C=CC(=O)Nc1cccc(Nc2cc(C(F)(F)F)nc(SCc3cccc(C)c3)n2)c1 | 26.7 µM | 9.05 µM | 12.6 µM | 13.2 µM |
| C=CC(=O)Nc1cccc(Nc2cc(C(F)(F)F)nc(SCc3cnc(Cl)s3)n2)c1 | 10.7 µM | 11.5 µM | 38.3 µM | 10.9 µM |
| C=CC(=O)Nc1cccc(Nc2cc(C(F)(F)F)nc(SCc3ccc(Br)cc3)n2)c1 | 11.7 µM | 6.32 µM | 29.4 µM | 6.44 µM |
